Assay results as given in ChEMBL document CHEMBL5058577, “EUbOPEN Chemogenomics Library 2 (Multiplex)” (2022).

Test system: Fibroblast
Test: Multiplex assay against human fibroblast
Assay type: toxicity, cell-based
Method in brief: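 On a CQ1 microscope at 37°C and 5% CO2, live cells were imaged after compound addition. They had been stained at seeding with Hoechst33342, BioTracker Green Microtubule Cytoskeleton Dye, MitoTracker Red and Annexin V Alexa Fluor 680. CellPathfinder machine-learning gating assigned cells to Hoechst high-intensity objects or normal cells, normal cells to healthy, pyknosed or fragmented nuclei, and pyknosed cells to mitotic or apoptotic. Tubulin, mitochondrial-mass and membrane-permeability phenotypes are per cents of healthy-nucleus cells.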

[1] = 12 h, 1 µM, compound concentration 1 uM, replicate 1
[2] = 12 h, 1 µM, compound concentration 1 uM, replicate 2
[3] = 12 h, 10 µM, compound concentration 10 uM, replicate 1
[4] = 12 h, 10 µM, compound concentration 10 uM, replicate 2
[5] = 24 h, 1 µM, compound concentration 1 uM, replicate 1
[6] = 24 h, 1 µM, compound concentration 1 uM, replicate 2
[7] = 24 h, 10 µM, compound concentration 10 uM, replicate 1
[8] = 24 h, 10 µM, compound concentration 10 uM, replicate 2
[9] = 48 h, 1 µM, compound concentration 1 uM, replicate 1
[10] = 48 h, 1 µM, compound concentration 1 uM, replicate 2
[11] = 48 h, 10 µM, compound concentration 10 uM, replicate 1
[12] = 48 h, 10 µM, compound concentration 10 uM, replicate 2

CCc1cc2cc(NS(=O)(=O)c3ccc(C#N)cc3)ccc2n(CC)c1=O
Population Apoptotic (%) [1]: 42%
Population Fragmented Nuclei (%) [1]: 16%
Population Healthy Nuclei (%) [1]: 64%
Population Hoechst High Intensity Objects (%) [1]: 1%
Population Membrane Permeable-Phenotype (%) [1]: 1%
Population Mitochondria Different-Phenotype (%) [1]: 3%
Population Mitotic Cells (%) [1]: 57%
Population Normal (%) [1]: 98%
Population Pyknosed Nuclei (%) [1]: 18%
Population Tubulin-Different-Phenotype (%) [1]: 24%
Total Cell Count [1]: 157
Population Fragmented Nuclei (%) [2]: 27%
Population Healthy Nuclei (%) [2]: 40%
Population Hoechst High Intensity Objects (%) [2]: 6%
Population Membrane Permeable-Phenotype (%) [2]: 9%
Population Mitochondria Different-Phenotype (%) [2]: 7%
Population Normal (%) [2]: 93%
Population Pyknosed Nuclei (%) [2]: 32%
Population Tubulin-Different-Phenotype (%) [2]: 39%
Total Cell Count [2]: 173
Population Apoptotic (%) [3]: 42%
Population Fragmented Nuclei (%) [3]: 18%
Population Healthy Nuclei (%) [3]: 54%
Population Hoechst High Intensity Objects (%) [3]: 1%
Population Membrane Permeable-Phenotype (%) [3]: 1%
Population Mitochondria Different-Phenotype (%) [3]: 5%
Population Mitotic Cells (%) [3]: 57%
Population Normal (%) [3]: 98%
Population Pyknosed Nuclei (%) [3]: 26%
Population Tubulin-Different-Phenotype (%) [3]: 65%
Total Cell Count [3]: 133
Population Apoptotic (%) [4]: 18%
Population Fragmented Nuclei (%) [4]: 19%
Population Healthy Nuclei (%) [4]: 43%
Population Hoechst High Intensity Objects (%) [4]: 5%
Population Membrane Permeable-Phenotype (%) [4]: 12%
Population Mitochondria Different-Phenotype (%) [4]: 6%
Population Mitotic Cells (%) [4]: 81%
Population Normal (%) [4]: 94%
Population Pyknosed Nuclei (%) [4]: 37%
Population Tubulin-Different-Phenotype (%) [4]: 74%
Total Cell Count [4]: 153
Population Apoptotic (%) [5]: 53%
Population Fragmented Nuclei (%) [5]: 19%
Population Healthy Nuclei (%) [5]: 63%
Population Hoechst High Intensity Objects (%) [5]: 5%
Population Membrane Permeable-Phenotype (%) [5]: 1%
Population Mitochondria Different-Phenotype (%) [5]: 4%
Population Mitotic Cells (%) [5]: 46%
Population Normal (%) [5]: 94%
Population Pyknosed Nuclei (%) [5]: 17%
Population Tubulin-Different-Phenotype (%) [5]: 26%
Total Cell Count [5]: 157
Population Apoptotic (%) [6]: 43%
Population Fragmented Nuclei (%) [6]: 26%
Population Healthy Nuclei (%) [6]: 48%
Population Hoechst High Intensity Objects (%) [6]: 6%
Population Membrane Permeable-Phenotype (%) [6]: 9%
Population Mitochondria Different-Phenotype (%) [6]: 8%
Population Mitotic Cells (%) [6]: 56%
Population Normal (%) [6]: 93%
Population Pyknosed Nuclei (%) [6]: 25%
Population Tubulin-Different-Phenotype (%) [6]: 51%
Total Cell Count [6]: 164
Population Apoptotic (%) [7]: 50%
Population Fragmented Nuclei (%) [7]: 19%
Population Healthy Nuclei (%) [7]: 58%
Population Hoechst High Intensity Objects (%) [7]: 2%
Population Membrane Permeable-Phenotype (%) [7]: 1%
Population Mitochondria Different-Phenotype (%) [7]: 6%
Population Mitotic Cells (%) [7]: 50%
Population Normal (%) [7]: 97%
Population Pyknosed Nuclei (%) [7]: 22%
Population Tubulin-Different-Phenotype (%) [7]: 59%
Total Cell Count [7]: 130
Population Apoptotic (%) [8]: 32%
Population Fragmented Nuclei (%) [8]: 22%
Population Healthy Nuclei (%) [8]: 38%
Population Hoechst High Intensity Objects (%) [8]: 9%
Population Membrane Permeable-Phenotype (%) [8]: 6%
Population Mitochondria Different-Phenotype (%) [8]: 12%
Population Mitotic Cells (%) [8]: 67%
Population Normal (%) [8]: 90%
Population Pyknosed Nuclei (%) [8]: 39%
Population Tubulin-Different-Phenotype (%) [8]: 72%
Total Cell Count [8]: 145
Population Apoptotic (%) [9]: 52%
Population Fragmented Nuclei (%) [9]: 24%
Population Healthy Nuclei (%) [9]: 59%
Population Hoechst High Intensity Objects (%) [9]: 3%
Population Membrane Permeable-Phenotype (%) [9]: 0%
Population Mitochondria Different-Phenotype (%) [9]: 4%
Population Mitotic Cells (%) [9]: 47%
Population Normal (%) [9]: 96%
Population Pyknosed Nuclei (%) [9]: 15%
Population Tubulin-Different-Phenotype (%) [9]: 27%
Total Cell Count [9]: 150
Population Apoptotic (%) [10]: 37%
Population Fragmented Nuclei (%) [10]: 33%
Population Healthy Nuclei (%) [10]: 50%
Population Hoechst High Intensity Objects (%) [10]: 5%
Population Membrane Permeable-Phenotype (%) [10]: 12%
Population Mitochondria Different-Phenotype (%) [10]: 8%
Population Mitotic Cells (%) [10]: 62%
Population Normal (%) [10]: 94%
Population Pyknosed Nuclei (%) [10]: 16%
Population Tubulin-Different-Phenotype (%) [10]: 60%
Total Cell Count [10]: 156
Population Apoptotic (%) [11]: 60%
Population Fragmented Nuclei (%) [11]: 17%
Population Healthy Nuclei (%) [11]: 62%
Population Hoechst High Intensity Objects (%) [11]: 1%
Population Membrane Permeable-Phenotype (%) [11]: 1%
Population Mitochondria Different-Phenotype (%) [11]: 12%
Population Mitotic Cells (%) [11]: 40%
Population Normal (%) [11]: 98%
Population Pyknosed Nuclei (%) [11]: 19%
Population Tubulin-Different-Phenotype (%) [11]: 61%
Total Cell Count [11]: 129
Population Fragmented Nuclei (%) [12]: 30%
Population Healthy Nuclei (%) [12]: 48%
Population Hoechst High Intensity Objects (%) [12]: 7%
Population Membrane Permeable-Phenotype (%) [12]: 18%
Population Mitochondria Different-Phenotype (%) [12]: 7%
Population Mitotic Cells (%) [12]: 39%
Population Normal (%) [12]: 92%
Population Pyknosed Nuclei (%) [12]: 20%
Population Tubulin-Different-Phenotype (%) [12]: 69%
Total Cell Count [12]: 145
